Source: PubChem BioAssay (Johns Hopkins Ion Channel Center)
Hits are enriched below; roughly 3.5% of the tested compounds scored in any of these assays.
RGS4 pot – RGS4 potentiators or activators, primary screen, cell-based, HEK293 M3R inducible RGS4, calcium flux; B-score at 10 µM; carbachol calcium flux Fluo4; stronger effect = lower value; 0.92% of 310,000 active;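 active means B-score of the integrated calcium signal more than 4 SD below the library mean, with starting fluorescence not abnormally high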;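 further: negative B-score means reduced calcium response which marks RGS4 activation or potentiation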
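Material: Inducible-RGS4 HEK293 cells carrying M3 receptor; also added: carbachol at ECmax as muscarinic agonist stimulus; incubation: compound preincubation 20 min at room temperature before agonist; signal: Fluo4-AM (2 µM) calcium-flux fluorescence, kinetic read; measure: integrated calcium ratio converted to B score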
MrgX1 allo act – positive allosteric modulators of MrgX1, primary screen, HEK293 cells, Fluo-4 calcium flux; 0.63% of 310,000 active; B-score at 10 µM; FDSS; stronger effect = higher value;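 active means plate-corrected calcium response at least 3 library SD above typical, normal starting fluorescence, not activating the receptor alone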;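 further: compound read alongside a low EC10 to EC30 dose of BAM8-22 agonist; peak minus trough fluorescence over baseline measured at the second addition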
Target sequence (Q96LB2 whole entry, looked up): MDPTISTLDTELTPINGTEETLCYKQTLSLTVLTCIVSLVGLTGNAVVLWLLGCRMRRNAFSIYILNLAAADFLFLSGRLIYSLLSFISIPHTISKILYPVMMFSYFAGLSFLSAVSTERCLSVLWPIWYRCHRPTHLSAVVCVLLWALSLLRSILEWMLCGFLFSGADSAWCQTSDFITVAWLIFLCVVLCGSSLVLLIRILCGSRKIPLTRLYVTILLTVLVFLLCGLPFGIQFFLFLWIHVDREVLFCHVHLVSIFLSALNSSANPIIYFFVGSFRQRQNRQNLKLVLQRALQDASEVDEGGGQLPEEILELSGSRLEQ
MrgX1 agonist – agonists of human MrgX1 receptor, primary screen, HEK293 cells, Fluo-4 calcium flux; Mas-related G-protein coupled receptor member X1 (Homo sapiens), Q96LB2; Fluo-4 calcium fluorescence, agonist mode; stronger effect = higher value; B-score at 10 µM; 0.44% of 310,000 active;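 active means calcium response B-score plate-corrected fluorescence ratio at least 3 library SD, with starting fluorescence B-score inside 5 SD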
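Test system: Stable human MrgX1 HEK293 cell line | Schedule: Overnight plating before 1 h dye loading | Read-out basis: Baseline-normalised fluorescence change ratio, B-scored | Detection: Kinetic calcium dye fluorescence, Fluo-4 NW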
RGS4 block – RGS4 inhibitors, primary screen, cell-based, HEK293 M3R inducible RGS4, calcium flux | Regulator of G-protein signaling 4 (Homo sapiens), P49798 | Fluo-4 calcium flux; stronger effect = higher value; triggered by carbachol at its EC20 | B-score at 10 µM | 0.45% of 310,000 active | AID 463165, 2010;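 active means B-score, a plate-corrected calcium signal, over three deviations above library mean, with baseline fluorescence within five deviations of library mean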;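 further: RGS4 expression induced by doxycycline in cells with stable M3 receptor; B-score is computed from the integrated fluorescence ratio over baseline after carbachol; higher B-score means a larger calcium signal and so more RGS4 inhibition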
Target sequence (P49798 whole entry, looked up): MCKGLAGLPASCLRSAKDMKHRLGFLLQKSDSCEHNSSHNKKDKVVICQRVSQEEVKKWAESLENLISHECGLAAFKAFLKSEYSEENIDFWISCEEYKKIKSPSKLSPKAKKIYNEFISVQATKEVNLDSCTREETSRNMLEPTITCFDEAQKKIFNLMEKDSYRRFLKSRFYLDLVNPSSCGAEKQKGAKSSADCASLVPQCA
MrgX1 antagonist – antagonists of human MrgX1 receptor, primary screen, HEK293 cells, Fluo-4 calcium flux | Mas-related G-protein coupled receptor member X1 (Homo sapiens), Q96LB2 | BAM8-22 antagonism; stronger effect = lower value | B-score at 10 µM | 1.3% of 310,000 active;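 active means calcium-response B-score plate-corrected more than 3 library SD below zero, starting fluorescence within 5 deviations, no agonist response on first addition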;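 further: peak minus trough fluorescence over baseline after final BAM8-22 challenge near maximal dose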
MrgX1 antag conf – MrgX1 receptor antagonists, duplicate retest, confirmation, HEK293 cells, Fluo-4 calcium flux. shares compounds with MrgX1 antagonist. BAM8-22 calcium flux; stronger effect = lower value. remaining BAM8-22 calcium response % of control (stronger effect = lower value), % at 10 µM. 19% of 2,300 active. AID 602420, 2012;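 active means remaining agonist calcium response no higher than 100% minus 3 SD of agonist-only control wells, with starting fluorescence near control levels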;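 further: agonist BAM8-22 given at a near maximal EC90 to ECmax level; peak minus minimum fluorescence divided by baseline after agonist addition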
HEK293 Ca flux – nonspecific calcium signal in parental HEK293, confirmation, counter-screen for MrgX1 antagonist project, parental HEK293 cells, Fluo-4 calcium flux | shares compounds with MrgX1 antagonist | Fluo-4 calcium fluorescence, FDSS | fluorescence ratio F(max-min)/F0 at 10 µM | 2% of 4,000 active | AID 624111, 2012;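 active means duplicate-averaged calcium fluorescence ratio at least three times the standard deviation of buffer wells, a nonspecific response in parental cells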
HEK293 Ca counter – calcium response in parental HEK293 cells, primary screen, counter-screen for MrgX1 allosteric activator project, cell-based, Fluo-4 calcium flux, duplicate | shares compounds with MrgX1 antagonist | Fluo-4 fluorescence ratio; stronger effect = higher value | fluorescence ratio F(max-min)/F0 at 10 µM | 0.4% of 4,000 active;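 active means calcium fluorescence ratio, averaged over duplicates, at least 3 SD of the buffer-well ratio, meaning a nonspecific response in receptor-free cells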;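 further: untransfected parental HEK293 lacking MrgX1 used as counterscreen for MrgX1 allosteric activators; fluorescence change taken during the second addition on a kinetic imager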
HEK293 Ca cntr2 – calcium response in parental HEK293 cells, primary screen, counter-screen for MrgX1 agonist project, cell-based, Fluo-4 calcium flux, duplicate, agonist mode. shares compounds with MrgX1 antagonist. Fluo-4 calcium fluorescence (FDSS); stronger effect = higher value. fluorescence ratio F(max-min)/F0 at 10 µM. 8.7% of 4,000 active. AID 624115, 2012;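 active means calcium fluorescence ratio at least three times the spread of buffer wells, meaning a non-specific response in parental cells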
* hit, by the source's call; i = inactive; / = no result shown.

SMILES	RGS4 pot	MrgX1 allo act	MrgX1 agonist	RGS4 block	MrgX1 antagonist	MrgX1 antag conf	HEK293 Ca flux	HEK293 Ca counter	HEK293 Ca cntr2
COCCn1nnnc1C(c1ccc(C(F)(F)F)cc1)N1CCOCC1 (stereo not drawn)	i	i	i	i	-5.56*	i	i	i	i
Cc1cc(-c2ccccc2)[nH]c(=O)c1S(=O)(=O)c1ccccc1	i	i	i	i	i	/	/	/	/
O=C(c1ccc(Cl)c(S(=O)(=O)N2CCCCCC2)c1)N1CCN(c2ccccc2O)CC1	i	i	i	i	-4.82*	80.2%*	i	i	i
CS(=O)(=O)c1ccccc1-c1nnc(NC(=O)c2cccc(N3C(=O)CCC3=O)c2)o1	i	i	i	i	i	/	/	/	/
Cc1cc(C)n(CCNS(=O)(=O)c2ccc(C)c(C)c2)n1	i	i	i	i	i	/	/	/	/
O=C(NCCCn1ccnc1)c1cc(S(=O)(=O)N2CCOCC2)c(Cl)cc1Cl	i	i	i	i	-5.12*	i	i	i	i
O=C1C2CCCN2C(c2ccc(Br)cc2)N1c1ccc(F)cc1 (stereo not drawn)	i	i	i	i	-5.71*	i	i	i	i
CC1CC(=O)C2=C(C1)Nc1ncnn1C2c1ccccc1 (stereo not drawn)	i	i	i	i	i	/	/	/	/
CC(=O)c1ccccc1OC(=O)CCN1C(=O)C2C3C=CC(C4CC34)C2C1=O (stereo not drawn)	i	i	i	i	-4.54*	i	i	i	i
Cc1ccc(C(=O)NNC(=O)c2ccc3ccccc3c2O)cc1	i	i	i	i	i	/	/	/	/
C=CCn1c(N2CCCC2)nc2c1c(=O)[nH]c(=O)n2C	i	i	i	i	-8.69*	i	i	i	i
COc1cccc(CSc2nccn2C)c1	i	i	i	i	i	/	/	/	/
Cc1noc(/C=C/c2cccs2)c1S(=O)(=O)N1CCC(C(=O)NCCCN2CCC(C)CC2)CC1	i	i	i	i	i	/	/	/	/
CCOC(=O)c1[nH]c2ccc(OC)cc2c1NC(=O)C(C)N1CCSCC1 (stereo not drawn)	i	/	/	i	/	/	/	/	/
COCCNC(=O)c1ccc2c(=O)n(CCOC)c(=O)[nH]c2c1	i	i	i	i	-6.19*	i	i	i	i
Cc1ccc(NC(=S)Nc2ccc(Br)cc2)cc1	i	i	i	i	-5.76*	59.1%*	i	i	i
O=C1C(CSCc2ccccc2)NC(=S)N1c1ccccc1 (stereo not drawn)	i	i	i	i	i	/	/	/	/
CCC(=O)Nc1c(C(=O)N2CCN(c3ccccn3)CC2)cnn1-c1ccc(C)cc1	i	i	i	i	-7.49*	i	i	i	i
Cc1ccc(CN2CCN(C(=O)c3ccncc3)CC2)cc1	i	i	i	i	-4.67*	i	i	i	i
CC(C)CCn1c(N2CCc3ccccc3C2)nc2c1c(=O)[nH]c(=O)n2C	i	i	i	i	-5.03*	i	i	i	i
O=C(Cn1cnc([N+](=O)[O-])c1)NCc1ccc(F)cc1	i	i	i	i	i	/	/	/	/
COC(=O)c1c(NC(=O)c2ccco2)sc(C)c1C	i	i	i	i	-7.65*	80.5%*	i	i	i
CCOCCCNS(=O)(=O)c1ccccc1	i	i	i	i	i	/	/	/	/
O=C(CCc1ccccc1)NCc1ccc(F)cc1	i	i	i	i	i	/	/	/	/
CCOC(=O)CSc1ncnc2c1c(-c1ccccc1)cn2-c1ccc(OC)cc1	i	i	i	i	-5.78*	70.9%*	i	i	i
SMILES	RGS4 pot	MrgX1 allo act	MrgX1 agonist	RGS4 block	MrgX1 antagonist	MrgX1 antag conf	HEK293 Ca flux	HEK293 Ca counter	HEK293 Ca cntr2
CC(=O)Nc1ccc(S(=O)(=O)N(C)CC(=O)OCC(=O)N2CCCC2=O)cc1	i	i	i	i	i	/	/	/	/
O=C(Nc1nsc(-c2ccccc2)n1)c1cccs1	i	i	i	i	-10.2*	i	i	i	i
Cc1ccc(C(CNS(=O)(=O)c2ccc(Cl)cc2)N2CCN(C)CC2)cc1 (stereo not drawn)	i	i	i	i	-4.96*	78.5%*	i	i	i
CC(C)[C@H]1COCCS(=O)(=O)N1Cc1ccccc1F	i	i	i	i	-5.33*	i	i	i	i
CCC(=O)Nc1ccc(Br)cn1	i	i	i	i	-5.36*	i	i	i	i
CCOC(=O)C1=C(C)Nc2nc(C)nn2C1c1ccc(OC)c(OC)c1 (stereo not drawn)	i	i	i	i	-6.74*	i	i	i	i
Cc1nc(-c2ccccc2)nc2sc(C(=O)c3ccc(F)cc3)c(N)c12	i	i	i	i	-4.62*	77.8%*	i	i	i
CC(C)c1ccc(N2C(=NC(=O)C3CC3)SC3CS(=O)(=O)CC32)cc1 (stereo not drawn)	i	i	i	i	i	/	/	/	/
CCCOC(=O)C1=C(C)NC2=C(C(=O)C(C(=O)OC)C(C)C2)C1c1ccc(N(CC)CC)cc1 (stereo not drawn)	i	i	i	i	-7.81*	i	i	i	i
Cc1ccc(C(=O)Nc2ccc3c(c2)C(=O)N(C)C3=O)c(C)c1	i	i	i	i	-6.8*	i	i	i	i
Cc1ccc2c(c1)c1c3n2CCN(C(=O)CCl)C3CCC1 (stereo not drawn)	i	i	i	i	i	/	/	/	/
Cn1c(=O)oc2cc(S(=O)(=O)NCCC(=O)N3CCc4ccccc43)ccc21	i	i	i	i	-5.11*	i	i	i	i
CC(C)CNC(=S)NNC(=O)c1csc2c1CCC(C)C2 (stereo not drawn)	i	i	i	i	i	/	/	/	/
